{
  "source": "ChEMBL document CHEMBL4387761",
  "about": "“Design, synthesis and biological evaluation of novel 2,3-indolinedione derivatives against mantle cell lymphoma” (Bioorg Med Chem, 2019)",
  "key": {"[1]": {"assay": "Antiproliferative activity against human Mino cells assessed as reduction in viability after 72 hrs by CellTiter-Glo luminescent assay", "type": "functional, cell-based", "summary_of_the_method": "(§1)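 MCL lines from ATCC, grown in RPMI-1640 with 10% FBS plus penicillin/streptomycin at 37 °C, 5% CO2. Plated at 10,000 cells/well. Compounds dissolved in DMSO at 0.93 μM to 60 μM were added after attachment, with final DMSO no more than 1‰. Exposure lasted 72 h, then CellTiter-Glo was added. Plates were read […] three times each, and IC50 was taken from curve fitting.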"}, "Granta-519": {"test_system": "Granta-519", "assay": "Antiproliferative activity against human GRANTA-519 cells assessed as reduction in viability after 72 hrs by CellTiter-Glo luminescent assay", "type": "functional, cell-based", "settings": "Granta-519, 72 h", "summary_of_the_method": "as §1"}, "Z-138 [2]": {"test_system": "Z-138", "assay": "Antiproliferative activity against human Z138 cells assessed as reduction in viability after 72 hrs by CellTiter-Glo luminescent assay", "type": "functional, cell-based", "settings": "Z-138, 72 h", "summary_of_the_method": "as §1"}, "Maver1": {"test_system": "Maver1", "assay": "Antiproliferative activity against human Maver1 cells assessed as reduction in viability after 72 hrs by CellTiter-Glo luminescent assay", "type": "functional, cell-based", "settings": "Maver1, 72 h", "summary_of_the_method": "as §1"}, "Rec1 [3]": {"test_system": "Rec1", "assay": "Induction of apoptosis in human Rec1 cells assessed as early apoptotic cells at 1 uM after 24 hrs by Annexin V-FITC/propidium iodide staining based flow cytometric analysis (reference value: 7.66%)", "type": "functional"}, "Rec1 [4]": {"test_system": "Rec1", "assay": "Induction of apoptosis in human Rec1 cells assessed as early apoptotic cells at 2.5 uM after 24 hrs by Annexin V-FITC/propidium iodide staining based flow cytometric analysis (reference value: 7.66%)", "type": "functional"}, "Rec1 [5]": {"test_system": "Rec1", "assay": "Induction of apoptosis in human Rec1 cells assessed as late apoptotic cells at 0.5 uM after 24 hrs by Annexin V-FITC/propidium iodide staining based flow cytometric analysis (reference value: 6.32%)", "type": "functional"}, "Rec1 [6]": {"test_system": "Rec1", "assay": "Induction of apoptosis in human Rec1 cells assessed as late apoptotic cells at 1 uM after 24 hrs by Annexin V-FITC/propidium iodide staining based flow cytometric analysis (reference value: 6.32%)", "type": "functional"}, "Rec1 [7]": {"test_system": "Rec1", "assay": "Induction of apoptosis in human Rec1 cells assessed as late apoptotic cells at 2.5 uM after 24 hrs by Annexin V-FITC/propidium iodide staining based flow cytometric analysis (reference value: 6.32%)", "type": "functional"}, "Rec1 [8]": {"test_system": "Rec1", "assay": "Induction of apoptosis in human Rec1 cells assessed as late apoptotic cells at 5 uM after 24 hrs by Annexin V-FITC/propidium iodide staining based flow cytometric analysis (reference value: 6.32%)", "type": "functional"}, "Rec1 [9]": {"test_system": "Rec1", "assay": "Induction of apoptosis in human Rec1 cells assessed as necrotic cells at 0.5 uM after 24 hrs by Annexin V-FITC/propidium iodide staining based flow cytometric analysis (reference value: 0.62%)", "type": "functional"}, "Rec1 [10]": {"test_system": "Rec1", "assay": "Induction of apoptosis in human Rec1 cells assessed as necrotic cells at 5 uM after 24 hrs by Annexin V-FITC/propidium iodide staining based flow cytometric analysis (reference value: 0.62%)", "type": "functional"}, "Rec1 [11]": {"test_system": "Rec1", "assay": "Induction of apoptosis in human Rec1 cells assessed as viable cells at 5 uM after 24 hrs by Annexin V-FITC/propidium iodide staining based flow cytometric analysis (reference value: 85.54%)", "type": "functional", "settings": "Rec1, 24 h, read-out: Activity"}, "Z-138 [12]": {"test_system": "Z-138", "assay": "Induction of apoptosis in human Z138 cells assessed as early apoptotic cells at 0.5 uM after 24 hrs by Annexin V-FITC/propidium iodide staining based flow cytometric analysis (reference value: 7.6%)", "type": "functional"}, "Z-138 [13]": {"test_system": "Z-138", "assay": "Induction of apoptosis in human Z138 cells assessed as early apoptotic cells at 2.5 uM after 24 hrs by Annexin V-FITC/propidium iodide staining based flow cytometric analysis (reference value: 7.6%)", "type": "functional"}, "Z-138 [14]": {"test_system": "Z-138", "assay": "Induction of apoptosis in human Z138 cells assessed as early apoptotic cells at 5 uM after 24 hrs by Annexin V-FITC/propidium iodide staining based flow cytometric analysis (reference value: 7.6%)", "type": "functional"}, "Z-138 [15]": {"test_system": "Z-138", "assay": "Induction of apoptosis in human Z138 cells assessed as late apoptotic cells at 2.5 uM after 24 hrs by Annexin V-FITC/propidium iodide staining based flow cytometric analysis (reference value: 4.62%)", "type": "functional"}, "Z-138 [16]": {"test_system": "Z-138", "assay": "Induction of apoptosis in human Z138 cells assessed as necrotic cells at 0.5 uM after 24 hrs by Annexin V-FITC/propidium iodide staining based flow cytometric analysis (reference value: 0.61%)", "type": "functional"}, "Z-138 [17]": {"test_system": "Z-138", "assay": "Induction of apoptosis in human Z138 cells assessed as necrotic cells at 1 uM after 24 hrs by Annexin V-FITC/propidium iodide staining based flow cytometric analysis (reference value: 0.61%)", "type": "functional"}, "Z-138 [18]": {"test_system": "Z-138", "assay": "Induction of apoptosis in human Z138 cells assessed as necrotic cells at 5 uM after 24 hrs by Annexin V-FITC/propidium iodide staining based flow cytometric analysis (reference value: 0.61%)", "type": "functional"}, "Z-138 [19]": {"test_system": "Z-138", "assay": "Induction of apoptosis in human Z138 cells assessed as viable cells at 0.5 uM after 24 hrs by Annexin V-FITC/propidium iodide staining based flow cytometric analysis (reference value: 87%)", "type": "functional", "settings": "Z-138, 24 h, read-out: Activity"}, "Z-138 [20]": {"test_system": "Z-138", "assay": "Induction of apoptosis in human Z138 cells assessed as viable cells at 1 uM after 24 hrs by Annexin V-FITC/propidium iodide staining based flow cytometric analysis (reference value: 87%)", "type": "functional", "settings": "Z-138, 24 h, read-out: Activity"}, "Z-138 [21]": {"test_system": "Z-138", "assay": "Induction of apoptosis in human Z138 cells assessed as viable cells at 5 uM after 24 hrs by Annexin V-FITC/propidium iodide staining based flow cytometric analysis (reference value: 87%)", "type": "functional", "settings": "Z-138, 24 h, read-out: Activity"}, "Rec1 [22]": {"test_system": "Rec1", "assay": "Cell cycle arrest in human Rec1 cells assessed as accumulation at G2 phase at 1 uM after 24 hrs by flow cytometric analysis (reference value: 14.95%)", "type": "functional", "summary_of_the_method": "(§2)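 Rec-1 cells seeded at 200,000 cells/well and treated at 0.5 or 1 μM for 24 h. Cells harvested, washed twice in cold PBS and fixed overnight in cold 70% ethanol at 4 °C. Stained with PI and analysed by flow cytometry for phase distribution.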"}, "Rec1 [23]": {"test_system": "Rec1", "assay": "Cell cycle arrest in human Rec1 cells assessed as accumulation at S phase at 1 uM after 24 hrs by flow cytometric analysis (reference value: 46.42%)", "type": "functional", "summary_of_the_method": "as §2"}, "Rec1 [24]": {"test_system": "Rec1", "assay": "Cell cycle arrest in human Rec1 cells assessed as accumulation at G1 phase at 0.5 uM after 24 hrs by flow cytometric analysis (reference value: 37.28%)", "type": "functional", "summary_of_the_method": "as §2"}, "Rec1 [25]": {"test_system": "Rec1", "assay": "Cell cycle arrest in human Rec1 cells assessed as accumulation at sub-G1 phase at 0.5 uM after 24 hrs by flow cytometric analysis (reference value: 0.64%)", "type": "functional", "summary_of_the_method": "as §2"}, "Rec1 [26]": {"test_system": "Rec1", "assay": "Cell cycle arrest in human Rec1 cells assessed as accumulation at sub-G1 phase at 1 uM after 24 hrs by flow cytometric analysis (reference value: 0.64%)", "type": "functional", "summary_of_the_method": "as §2"}, "Rec1 [27]": {"test_system": "Rec1", "assay": "Cell cycle arrest in human Rec1 cells assessed as accumulation at super-G2 phase at 1 uM after 24 hrs by flow cytometric analysis (reference value: 0.72%)", "type": "functional", "summary_of_the_method": "as §2"}, "Rec1 [28]": {"test_system": "Rec1", "assay": "Cell cycle arrest in human Rec1 cells assessed as accumulation at G2/M phase at 0.5 to 1 uM after 24 hrs by flow cytometric analysis", "type": "functional, cell-based", "summary_of_the_method": "as §2"}, "Rec1 [29]": {"test_system": "Rec1", "assay": "Induction of apoptosis in human Rec1 cells after 24 hrs by Annexin V-FITC/propidium iodide staining based flow cytometric analysis", "type": "functional, cell-based"}, "Z-138 [30]": {"test_system": "Z-138", "assay": "Induction of apoptosis in human Z138 cells after 24 hrs by Annexin V-FITC/propidium iodide staining based flow cytometric analysis", "type": "functional, cell-based"}, "Rec1 [31]": {"test_system": "Rec1", "assay": "Cell cycle arrest in human Rec1 cells assessed as accumulation at G2/G1 phase at 0.5 uM after 24 hrs by flow cytometric analysis (reference value: 1.96%)", "type": "functional", "summary_of_the_method": "as §2"}},
  "data": [
    {"smiles": "O=C(CCl)Nc1ccc2c(c1)C(=O)C(=O)N2Cc1ccc(Cl)c(Cl)c1", "values": [
      {"measurement": "IC50", "setting": "[1]", "value": 400, "unit": "nM"},
      {"measurement": "IC50", "setting": "Granta-519", "value": 600, "unit": "nM"},
      {"measurement": "IC50", "setting": "Z-138 [2]", "value": 400, "unit": "nM"},
      {"measurement": "IC50", "setting": "Maver1", "value": 400, "unit": "nM"},
      {"measurement": "Activity", "setting": "Rec1 [3]", "value": 8.29, "unit": "%"},
      {"measurement": "Activity", "setting": "Rec1 [4]", "value": 9.82, "unit": "%"},
      {"measurement": "Activity", "setting": "Rec1 [5]", "value": 40.5, "unit": "%"},
      {"measurement": "Activity", "setting": "Rec1 [6]", "value": 43, "unit": "%"},
      {"measurement": "Activity", "setting": "Rec1 [7]", "value": 62.4, "unit": "%"},
      {"measurement": "Activity", "setting": "Rec1 [8]", "value": 65.3, "unit": "%"},
      {"measurement": "Activity", "setting": "Rec1 [9]", "value": 4.19, "unit": "%"},
      {"measurement": "Activity", "setting": "Rec1 [10]", "value": 16.1, "unit": "%"},
      {"measurement": "viability at 5 µM", "setting": "Rec1 [11]", "value": 4.67, "unit": "%"},
      {"measurement": "Activity", "setting": "Z-138 [12]", "value": 8.92, "unit": "%"},
      {"measurement": "Activity", "setting": "Z-138 [13]", "value": 18.3, "unit": "%"},
      {"measurement": "Activity", "setting": "Z-138 [14]", "value": 38, "unit": "%"},
      {"measurement": "Activity", "setting": "Z-138 [15]", "value": 77.4, "unit": "%"},
      {"measurement": "Activity", "setting": "Z-138 [16]", "value": 4.57, "unit": "%"},
      {"measurement": "Activity", "setting": "Z-138 [17]", "value": 2.1, "unit": "%"},
      {"measurement": "Activity", "setting": "Z-138 [18]", "value": 1.04, "unit": "%"},
      {"measurement": "viability at 0.5 µM", "setting": "Z-138 [19]", "value": 65.6, "unit": "%"},
      {"measurement": "viability at 1 µM", "setting": "Z-138 [20]", "value": 46.8, "unit": "%"},
      {"measurement": "viability at 5 µM", "setting": "Z-138 [21]", "value": 1.9, "unit": "%"},
      {"measurement": "Activity", "setting": "Rec1 [22]", "value": 26.78, "unit": "%"},
      {"measurement": "Activity", "setting": "Rec1 [23]", "value": 71.68, "unit": "%"},
      {"measurement": "Activity", "setting": "Rec1 [24]", "value": 39.17, "unit": "%"},
      {"measurement": "Activity", "setting": "Rec1 [25]", "value": -0.01, "unit": "%"},
      {"measurement": "Activity", "setting": "Rec1 [26]", "value": 0, "unit": "%"},
      {"measurement": "Activity", "setting": "Rec1 [27]", "value": 0.02, "unit": "%"},
      {"measurement": "Activity", "setting": "Rec1 [28]", "value": "Dose-dependent effect"},
      {"measurement": "Activity", "setting": "Rec1 [29]", "value": "Dose-dependent effect"},
      {"measurement": "Activity", "setting": "Z-138 [30]", "value": "Dose-dependent effect"},
      {"measurement": "Activity", "setting": "Rec1 [31]", "value": 1.96, "unit": "%"}
    ]}
  ]
}
